Measured values collected from several papers.
Protocols differ between the studies behind these lines.
RET V804M: Proto-oncogene tyrosine-protein kinase receptor Ret (RET, Homo sapiens, UniProt P07949, V804M)
RET: Proto-oncogene tyrosine-protein kinase receptor Ret (RET, Homo sapiens, UniProt P07949)
RET M918T: Proto-oncogene tyrosine-protein kinase receptor Ret (RET, Homo sapiens, UniProt P07949, M918T)

Compound	target	read-out	mode	technique	concentration	endpoint	value
Cc1nn(C)cc1-c1nc2c(N3CCN(Cc4ccc(Cl)cc4)CC3)c(Cl)cnc2[nH]1	RET V804M	binding	–	competition with immobilised ligand	1 µM	remaining binding	22%
Nc1ncc(-c2nc(N3CCOCC3)nc(N3CCOCC3)n2)c(C(F)F)n1	Proto-oncogene tyrosine-protein kinase receptor Ret (RET, Homo sapiens, UniProt P07949, V804L)	binding	–	competition with immobilised ligand	10 µM	remaining binding	88%
O=C1NC(=O)N(c2ccccc2)C(=O)C1=CNc1ccc2[nH]c(=O)[nH]c2c1	RET	enzyme activity	inhibitor	radiometric	10 µM	remaining activity	90.6%
COc1ncccc1-c1cnn2ccc(N3CCN(C(=O)OC(C)C)CC3)nc12	RET	binding	–	competition with immobilised ligand	1 µM	remaining binding	100%
CC(C)(C)c1cc(C=C(C#N)C#N)cc(Br)c1O	RET	enzyme activity	inhibitor	–	0.5 µM	remaining activity	98.2%
Cn1cc(-c2cccc(N3CCc4c(sc5c4CC(C)(C)C5)C3=O)c2CO)cc(Nc2ccncn2)c1=O	RET	enzyme activity	inhibitor	–	1 µM	inhibition	14%
Cn1cncc1[C@@](O)(COc1ccc(C#N)cc1-c1ccc(OC(F)(F)F)cc1)c1ccc(C#N)cc1	RET M918T	cell-free assay	–	competition with immobilised ligand	1 µM	remaining binding	98%
O=C(Cn1cc(C=C2C(=O)NC(=O)NC2=O)c2ccccc21)Nc1ccccc1	RET	enzyme activity	inhibitor	radiometric	10 µM	remaining activity	110%
N#CC1(c2ccccn2)CCN(Cc2cc(C(=O)O)c(=O)n3ccccc23)CC1	RET M918T	cell-free assay	–	competition with immobilised ligand	1 µM	remaining binding	100%
C#Cc1n[nH]c2c(-c3cn([C@@H](C)c4ccccn4)c(=O)[nH]c3=O)cc(F)cc12	RET V804M	enzyme activity	inhibitor	–	0.1 µM	inhibition	-0.3%
O=C(NCc1ncc(C(F)(F)F)cc1Cl)c1ccc2c(c1)C1(CCS(=O)(=O)CC1)[C@H](C1CC1)N2S(=O)(=O)c1ccc(F)cc1	RET M918T	cell-free assay	–	competition with immobilised ligand	1 µM	remaining binding	96%
C#Cc1n[nH]c2c(-c3cn([C@@H](C)c4ccccc4)c(=O)[nH]c3=O)cc(F)cc12	RET	enzyme activity	inhibitor	–	0.1 µM	inhibition	3.2%
